# Laboratory results as given in ChEMBL document CHEMBL1125042, “Hypolipidemic activity of rifamycin derivatives” (J Med Chem, 1990).
# Key:
# Assay type in all cases: functional
# [1] = test system: Rattus norvegicus; assay: Hypolipidemic activity was determined in male rats, and low-density lipoprotein level was determined at 50 mg/kg
# Outline: (§1)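 Male Wistar rats (200–230 g), eight per group, were dosed orally in PEG 400 at 8 a.m. for 4 days, plus a second dose at 4 p.m. on day 4. Rats were fasted 16 h and killed 16 h after the last dose. Sera from pairs of rats were pooled. LDL (up to 1.040 g/cm³) was separated by ultracentrifugation and the HDL infranatant taken. Cholesterol was measured enzymatically. Results are % versus vehicle control, mean ± SEM of four pools, Student's t test.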
# [2] = test system: Rattus norvegicus; assay: Tested for hypolipidemic activity in male rats, cholesterol was determined in serum at 50 mg/kg
# Outline: (§2)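 Groups of eight male Wistar rats (200–230 g) dosed orally in PEG 400, either daily for 7 days (killed 24 h after the last dose) or for 4 days with a second dose on day 4 (killed 16 h later). Fasted 16 h. Paired sera pooled, lipoproteins separated by ultracentrifugation (1.006 and 1.040 g/cm³), HDL taken as the infranatant. Cholesterol measured enzymatically; % vs vehicle, mean ± SEM of four pools.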
# [3] = test system: Staphylococcus aureus; assay: Antibacterial activity against Staphylococcus aureus 10B
# Outline: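 Agar dilution on DST agar with 2-fold drug dilutions. Inoculum of 10⁴ viable S. aureus 10B was taken from liquid-nitrogen stock, thawed 30 min and not subcultured. It was applied by multipoint replicator and incubated overnight at 37 °C. MIC is the lowest concentration inhibiting growth relative to control cultures.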
# [4] = test system: Rattus norvegicus; assay: Hypolipidemic activity was determined in male rats, and high-density lipoprotein level was determined at 50 mg/kg; outline: as §1
# [5] = test system: Rattus norvegicus; assay: Tested for hypolipidemic activity in male rats, cholesterol was determined in serum at 20 mg/kg; outline: as §2
# [6] = test system: Rattus norvegicus; assay: Hypolipidemic activity was determined in male rats, and high-density lipoprotein level was determined at 20 mg/kg; outline: as §1
# [7] = test system: Rattus norvegicus; assay: Hypolipidemic activity was determined in male rats, and low-density lipoprotein level was determined at 20 mg/kg; outline: as §1
Compound,Activity [1],Activity [2],MIC [3],Activity [4],Activity [5],Activity [6],Activity [7]
COC1/C=C/OC2(C)Oc3c(C)c(O)c4c(O)c(c(C=NN5CCN6CCCCC6C5)c(O)c4c3C2=O)NC(=O)/C(C)=C\C=C\C(C)C(O)C(C)C(O)C(C)C(OC(C)=O)C1C (configuration not stated),-27%,-49%,0.005 µg/mL,-53%,,,
COC1/C=C/OC2(C)Oc3c(C)c(O)c4c(O)c(c(N5CCC(C)CC5)c(O)c4c3C2=O)NC(=O)/C(C)=C\C=C\C(C)C(O)C(C)C(O)C(C)C(OC(C)=O)C1C (configuration not stated),,,< 0.1 µg/mL,,-23%,-30%,23%
COC1/C=C/OC2(C)Oc3c(C)c(O)c4c(O)c(c(N5CCN(Cc6ccc(C(C)(C)C)cc6)CC5)c(O)c4c3C2=O)NC(=O)/C(C)=C\C=C\C(C)C(O)C(C)C(O)C(C)C(OC(C)=O)C1C (configuration not stated),,,0.5 µg/mL,,-70%,-71%,-70%
Cc1cc(C)c(CN2CCN(C3=CC(=O)c4ccccc4C3=O)CC2)c(C)c1,18%,-1%,> 128 µg/mL,6%,,,
COC1/C=C/OC2(C)Oc3c(C)c(O)c4c(O)c(c5[nH]c(N6CCN(Cc7ccccc7)CC6)nc5c4c3C2=O)NC(=O)/C(C)=C\C=C\C(C)C(O)C(C)C(O)C(C)C(OC(C)=O)C1C (configuration not stated),-23%,-27%,0.005 µg/mL,-33%,,,
COC1/C=C/OC2(C)Oc3c(C)c(O)c4c(O)c(c5c(c4c3C2=O)=NC2(CCN(CC(C)C)CC2)N=5)NC(=O)/C(C)=C\C=C\C(C)C(O)C(C)C(O)C(C)C(OC(C)=O)C1C (configuration not stated),14%,-7%,0.001 µg/mL,-21%,,,
COC1/C=C/OC2(C)Oc3c(C)c(OC(=O)C(C)(C)C)c4c(c3C2=O)C(=O)C(N2CCN(Cc3c(C)cc(C)cc3C)CC2)=C(NC(=O)/C(C)=C\C=C\C(C)C(O)C(C)C(O)C(C)C(OC(C)=O)C1C)C4=O (configuration not stated),,,0.5 µg/mL,,-48%,-53%,-32%
COC1/C=C/OC2(C)Oc3c(C)c(O)c4c(O)c(c(N5CCN(CC(C)C)CC5)c(O)c4c3C2=O)NC(=O)/C(C)=C\C=C\C(C)C(O)C(C)C(O)C(C)C(OC(C)=O)C1C (configuration not stated),-64%,-50%,0.005 µg/mL,-60%,,,
COC1/C=C/OC2(C)Oc3c(C)c(O)c4c(O)c(c(N5CCC(C6CCCC6)CC5)c(O)c4c3C2=O)NC(=O)/C(C)=C\C=C\C(C)C(O)C(C)C(O)C(C)C(OC(C)=O)C1C (configuration not stated),,,< 0.1 µg/mL,,-42%,-40%,-41%
COC1/C=C/OC2(C)Oc3c(C)c(O)c4c(O)c(c(N5CCC(=O)CC5)c(O)c4c3C2=O)NC(=O)/C(C)=C\C=C\C(C)C(O)C(C)C(O)C(C)C(OC(C)=O)C1C (configuration not stated),,,< 0.1 µg/mL,,1%,-9%,53%
COC1/C=C/OC2(C)Oc3c(C)c(O)c4c(O)c(c(N5CCN(Cc6ccccc6)CC5)c(O)c4c3C2=O)NC(=O)/C(C)=C\C=C\C(C)C(O)C(C)C(O)C(C)C(OC(C)=O)C1C (configuration not stated),-56%,-29%,0.004 µg/mL,-36%,,,
COC1/C=C/OC2(C)Oc3c(C)c(O)c4c(O)c(c5nc6cc(C)ccc6nc5c4c3C2=O)NC(=O)/C(C)=C\C=C\C(C)C(O)C(C)C(O)C(C)C(OC(C)=O)C1C (configuration not stated),-21%,-14%,< 0.008 µg/mL,,,,
COC1/C=C/OC2(C)Oc3c(C)c(O)c4c(O)c(c(N5CCC(CC6CCCCC6)CC5)c(O)c4c3C2=O)NC(=O)/C(C)=C\C=C\C(C)C(O)C(C)C(O)C(C)C(OC(C)=O)C1C (configuration not stated),,,1 µg/mL,,-62%,-67%,-31%
CCC1CCN(c2c3c(O)c4c(O)c(C)c5c(c4c2O)C(=O)C(C)(O/C=C/C(OC)C(C)C(OC(C)=O)C(C)C(O)C(C)C(O)C(C)/C=C/C=C(/C)C(=O)N3)O5)CC1 (configuration not stated),,,< 0.1 µg/mL,,-57%,-61%,-51%
COC1/C=C/OC2(C)Oc3c(C)c(O)c4c(O)c(c(N5CCNCC5C(=O)O)c(O)c4c3C2=O)NC(=O)/C(C)=C\C=C\C(C)C(O)C(C)C(O)C(C)C(OC(C)=O)C1C (configuration not stated),53%,-2%,0.5 µg/mL,5%,,,
COC1/C=C/OC2(C)Oc3c(C)c(O)c4c(O)c(c(C=O)c(O)c4c3C2=O)NC(=O)/C(C)=C\C=C\C(C)C(O)C(C)C(O)C(C)C(OC(C)=O)C1C (configuration not stated),19%,-5%,0.01 µg/mL,-14%,,,

Compound,Activity [1],Activity [2],MIC [3],Activity [4],Activity [5],Activity [6],Activity [7]
CCCCCCCCCCCCN1CCN(c2c3c(O)c4c(O)c(C)c5c(c4c2O)C(=O)C(C)(O/C=C/C(OC)C(C)C(OC(C)=O)C(C)C(O)C(C)C(O)C(C)/C=C/C=C(/C)C(=O)N3)O5)CC1 (configuration not stated),,,0.15 µg/mL,,-56%,-53%,-68%
COC1/C=C/OC2(C)Oc3c(C)c(O)c4c(O)c(c(N)c(O)c4c3C2=O)NC(=O)/C(C)=C\C=C\C(C)C(O)C(C)C(O)C(C)C(OC(C)=O)C1C (configuration not stated),19%,-2%,0.003 µg/mL,6%,,,
COC1/C=C/OC2(C)Oc3c(C)c(O)c4c(O)c(c(N5CCC(O)CC5)c(O)c4c3C2=O)NC(=O)/C(C)=C\C=C\C(C)C(O)C(C)C(O)C(C)C(OC(C)=O)C1C (configuration not stated),,,< 0.1 µg/mL,,0%,-3%,13%
COC1/C=C/OC2(C)Oc3c(C)c(O)c4c(O)c(c(N5CCC(C(N)=O)CC5)c(O)c4c3C2=O)NC(=O)/C(C)=C\C=C\C(C)C(O)C(C)C(O)C(C)C(OC(C)=O)C1C (configuration not stated),,,< 0.1 µg/mL,,-9%,-6%,11%
COC1/C=C/OC2(C)Oc3c(C)c(O)c4c(O)c(c(O)c(O)c4c3C2=O)NC(=O)/C(C)=C\C=C\C(C)C(O)C(C)C(O)C(C)C(OC(C)=O)C1C (configuration not stated),41%,4%,0.1 µg/mL,15%,,,
COC1/C=C/OC2(C)Oc3c(C)c(O)c4c(O)c(c(N5CCC(C(C)C)CC5)c(O)c4c3C2=O)NC(=O)/C(C)=C\C=C\C(C)C(O)C(C)C(O)C(C)C(OC(C)=O)C1C (configuration not stated),,,< 0.1 µg/mL,,-61%,-61%,-54%
COC1/C=C/OC2(C)Oc3c(C)c(O)c4c(O)c(c(C=NN5CCN(Cc6cccc7ccccc67)CC5)c(O)c4c3C2=O)NC(=O)/C(C)=C\C=C\C(C)C(O)C(C)C(O)C(C)C(OC(C)=O)C1C (configuration not stated),-35%,-69%,0.02 µg/mL,-75%,,,
COC1/C=C/OC2(C)Oc3c(C)c(O)c4c(O)c(c(C=NN5CCN(C6CCCC6)CC5)c(O)c4c3C2=O)NC(=O)/C(C)=C\C=C\C(C)C(O)C(C)C(O)C(C)C(OC(C)=O)C1C (configuration not stated),-60%,-62%,0.01 µg/mL,-59%,,,
COC1/C=C/OC2(C)Oc3c(C)c(O)c4c(O)c(c(N5CCC(Cc6ccccc6)CC5)c(O)c4c3C2=O)NC(=O)/C(C)=C\C=C\C(C)C(O)C(C)C(O)C(C)C(OC(C)=O)C1C (configuration not stated),,,0.04 µg/mL,,-53%,-51%,-66%
COC1/C=C/OC2(C)Oc3c(C)c(O)c4c(O)c(c(C=NN5CCN(Cc6c(C)cc(C)cc6C)CC5)c(O)c4c3C2=O)NC(=O)/C(C)=C\C=C\C(C)C(O)C(C)C(O)C(C)C(OC(C)=O)C1C (configuration not stated),-39%,-81%,0.05 µg/mL,-79%,,,
Cc1cc(C)c(CN2CCNCC2)c(C)c1,0%,-7%,128 µg/mL,-5%,,,
CCOC(=O)C1CCN(c2c3c(O)c4c(O)c(C)c5c(c4c2O)C(=O)C(C)(O/C=C/C(OC)C(C)C(OC(C)=O)C(C)C(O)C(C)C(O)C(C)/C=C/C=C(/C)C(=O)N3)O5)CC1 (configuration not stated),,,< 0.1 µg/mL,,-16%,-16%,5%
COC1/C=C/OC2(C)Oc3c(C)c(O)c4c(O)c(c(N5CCN(Cc6ccc(Cl)cc6)CC5)c(O)c4c3C2=O)NC(=O)/C(C)=C\C=C\C(C)C(O)C(C)C(O)C(C)C(OC(C)=O)C1C (configuration not stated),-85%,-74%,0.002 µg/mL,-73%,,,
CO[C@H]1/C=C/O[C@@]2(C)Oc3c(C)c(O)c4c(O)c(cc(O)c4c3C2=O)NC(=O)/C(C)=C\C=C\[C@H](C)[C@H](O)[C@@H](C)[C@@H](O)[C@@H](C)[C@H](OC(C)=O)[C@@H]1C [RIFAMYCIN],21%,4%,0.001 µg/mL,1%,,,
COC1/C=C/OC2(C)Oc3c(C)c(O)c4c(=O)c(c5oc6cc(C)ccc6nc-5c4c3C2=O)NC(=O)/C(C)=C\C=C\C(C)C(O)C(C)C(O)C(C)C(OC(C)=O)C1C (configuration not stated),-21%,-14%,0.001 µg/mL,-21%,,,
CCC1CCC2CN(N=Cc3c4c(O)c5c(O)c(C)c6c(c5c3O)C(=O)C(C)(O/C=C/C(OC)C(C)C(OC(C)=O)C(C)C(O)C(C)C(O)C(C)/C=C/C=C(/C)C(=O)N4)O6)CCN2C1 (configuration not stated),-31%,-62%,0.005 µg/mL,-69%,,,
